Activity calls are given as the source filed them. The rule behind the calls is not given here.

From ChEMBL document CHEMBL5500386, “Design, synthesis and bioactivity evaluation of 4-hydroxycoumarin derivatives as potential anti-inflammatory agents against acute lung injury and colitis” (Eur J Med Chem, 2024) come the findings set out here.

The test system of the first data set is J774.A1. The experiment in a line: Antiinflammatory activity in LPS-induced mouse J774.a1 cells assessed as inhibition of IL-6 production at 10 uM pretreated for 2 hrs followed by LPS stimulation and measured after 30 mins by ELISA relative to control. It counts as functional. To be noted: time 2.5 hrs. Summed up: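 J774A.1 cells (DMEM, 10 % FBS, 37 °C) treated with 10 μM compound or 4-HC for 2 h, then LPS. After 30 min, IL-6 in medium measured by ELISA. Result is % inhibition, mean ± SEM of three independent experiments.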
In general terms: In an ELISA, binding on a coated surface is turned into a signal by an enzyme label.
As a reminder, the inhibition is the relative decrease from the control value, in per cent. With `O=c1cc(OCCCN2CCN(CCO)CC2)c2ccccc2o1`, the inhibition at 10 µM was found to be 51.3%. The same measure, in the same setting: the same measure for `O=c1cc(OCc2cccc(F)c2)c2ccccc2o1`: 4.36%.

With `O=c1cc(OCCCNCCCN2CCOCC2)c2ccccc2o1`, the inhibition result is “inactive”.

With `O=c1cc(OCCCNCCCN2CCCC2)c2ccccc2o1`, the inhibition at 10 µM was 54.4%. Still for that read-out and setting: the value for `O=c1cc(OCCCN2CCCC2)c2ccccc2o1` was 39%. The same measure, in the same setting: the value for `COc1cccc(COc2cc(=O)oc3ccccc23)c1` was 50.4%; that for `O=c1cc(O)c2ccccc2o1` [4-HYDROXYCOUMARINS] was 17.3%. Same read-out and setting: the value for `O=c1cc(OCCN2CCOCC2)c2ccccc2o1` was 17.5%. Turning to `CN(C)CCCOc1cc(=O)oc2ccccc12`, the inhibition entry is “inactive”. Still for that read-out and setting: the value for `O=c1cc(OCC2CO2)c2ccccc2o1` (centres undefined) was “inactive”. As for `CCN1CCN(CCOc2cc(=O)oc3ccccc23)CC1`, the inhibition at 10 µM was determined as 18.1%. `O=c1cc(OCCN2CCN(C3CC3)CC2)c2ccccc2o1`: the inhibition result is “inactive”. Regarding `CCN1CCN(CCCOc2cc(=O)oc3ccccc23)CC1`, the inhibition at 10 µM was determined as 30.1%. `O=c1cc(OCCOCCN2CCNCC2)c2ccccc2o1`: the inhibition at 10 µM came out at 50.1%. With `CC1CCCN(CCCOc2cc(=O)oc3ccccc23)C1` (centres undefined), the inhibition result is “inactive”. For the compound `O=c1cc(OCCNCCc2cccs2)c2ccccc2o1`, the inhibition at 10 µM came out at 34.7%. The same measure, in the same setting: the value for `CC1CCCN(CCOc2cc(=O)oc3ccccc23)C1` (centres undefined) was 48.8%; that for `O=c1cc(OCCNCCCN2CCOCC2)c2ccccc2o1` was 21.8%; that for `O=c1cc(OCCN2CCN(CCO)CC2)c2ccccc2o1` was 48.8%. With `Cc1cc(C)cc(COc2cc(=O)oc3ccccc23)c1`, the inhibition at 10 µM is 17.5%. For the compound `O=c1cc(OCCCCN2CCOCC2)c2ccccc2o1`, the inhibition result was “inactive”. Still for that read-out and setting: the same measure for `COCCN1CCN(CCOc2cc(=O)oc3ccccc23)CC1`: “inactive”; for `COCCN1CCN(CCCOc2cc(=O)oc3ccccc23)CC1`: “inactive”. For the compound `CC(=O)N1CCN(CCCOc2cc(=O)oc3ccccc23)CC1`, the inhibition at 10 µM was 42.3%. For the compound `O=c1cc(OCCCNCCc2cccs2)c2ccccc2o1`, the inhibition entry is “inactive”.

The next data set deals with Mus musculus. The experiment in a line: Protection against LPS-induced C57BL/6 mouse model of acute lung injury assessed as reduction in IL-6 level in serum at 20 mg/kg, po administered 3 times for every 12 hrs followed by LPS stimulation at 5 mg/kg and measured after 6 hrs by ELISA. The conditions noted are these: time 30.0 hrs. It counts as functional, organism-based. A digest of the protocol: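 C57BL/6 mice, 6 per group. Gavaged at 20 mg/kg three times at 12 h intervals; controls received saline, and dexamethasone 20 mg/kg served as reference. After the last dose, LPS 5 mg/kg given intratracheally. At 6 h, blood collected for serum IL-6 by ELISA. Left lung lavaged with 3 × 200 μL saline, and BALF assayed for IL-6, total protein and neutrophil count. Mean ± SEM, n = 6.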
For the compound `C[C@@H]1C[C@H]2[C@@H]3CCC4=CC(=O)C=C[C@]4(C)[C@@]3(F)[C@@H](O)C[C@]2(C)[C@@]1(O)C(=O)CO`, the result was Active.

The subject of another data set is J774.A1. The experiment in a line: Cytotoxicity against mouse J774.A1 cells assessed as reduction in cell viability at 10 uM measured after 24 hrs by MTT assay. In kind it is toxicity, cell-based. The conditions noted are these: j774.a1, 24 h. Summed up: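 J774A.1 cells seeded and incubated 24 h, then exposed to 10 μM compound for 24 h. MTT (5.0 mg/mL) added as 10 % for 4 h, formazan dissolved in DMSO with 30 min shaking, absorbance read at 490 nm. Expressed as % of control.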
Background: Formazan colour is commonly taken as a measure of viable cells.
Take `O=c1cc(OCCCN2CCN(CCO)CC2)c2ccccc2o1`: the Activity entry is recorded as “Non-Toxic”. Same read-out and setting: the value for `O=c1cc(OCCOCCN2CCNCC2)c2ccccc2o1` was “Non-Toxic”; that for `CC(=O)N1CCN(CCCOc2cc(=O)oc3ccccc23)CC1` was “Non-Toxic”.
